SMARCA2 act = activators of SMARCA2 function. MG213 cells, MMTV-luciferase reporter, dexamethasone, overnight. activation, % at 9.1 µM. hit rate 1% among 370,000. AID 652017; in the data active = activation above about 7.8%;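 also: 0% = vehicle wells and 100% = reference activator wells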
SR-BI DiI inh = inhibitors of mouse SR-BI mediated HDL lipid uptake | Q61009 | ldlA[mSR-BI] CHO cells, DiI-HDL uptake fluorescence, 3 h | inhibition, % at 12.5 µM | hit rate 0.96% among 320,000;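 active = mean replicate inhibition of at least 70% and a set share of replicates each scoring 70 or more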;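 also: 0% = median of neutral control wells and 100% = median of positive control wells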
Target sequence (Q61009 whole entry, looked up): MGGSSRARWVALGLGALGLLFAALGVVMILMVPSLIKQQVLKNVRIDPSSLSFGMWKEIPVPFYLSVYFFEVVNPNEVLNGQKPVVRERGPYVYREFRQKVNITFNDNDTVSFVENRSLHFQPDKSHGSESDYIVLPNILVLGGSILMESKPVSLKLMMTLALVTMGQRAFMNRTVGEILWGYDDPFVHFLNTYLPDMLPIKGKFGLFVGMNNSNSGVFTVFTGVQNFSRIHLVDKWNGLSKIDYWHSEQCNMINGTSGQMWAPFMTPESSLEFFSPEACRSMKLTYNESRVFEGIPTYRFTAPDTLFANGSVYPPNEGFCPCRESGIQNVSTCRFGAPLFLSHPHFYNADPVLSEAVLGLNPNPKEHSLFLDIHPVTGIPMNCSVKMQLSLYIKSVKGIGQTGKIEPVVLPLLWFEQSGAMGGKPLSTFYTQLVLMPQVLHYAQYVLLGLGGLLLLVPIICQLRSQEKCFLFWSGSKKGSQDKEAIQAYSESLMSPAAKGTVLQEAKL
SR-BI DiI-HDL act = enhances SR-BI lipid uptake from DiI-HDL; CHO ldlA[mSR-BI] cells, DiI-HDL uptake fluorescence, 3 h; 100 = double the neutral-control signal; activation, % at 12.5 µM; hit rate 0.096% among 320,000; AID 504775;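 active = mean replicate activation of at least 60% and every replicate at or above 60%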;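 also: 0% = median plate neutral-control signal and 100% = twice that signal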
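Material: SR-BI-overexpressing, LDLR-lacking CHO cells; schedule: compound exposure 3 h, 37 °C; reagent: DiI-labelled HDL at 10 µg/mL final; technique: bottom-read fluorescence, 550/595 nm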
Vif imaging = inhibitors of HIV Vif; HEK293T cells, Vif self-association by quenched fluorescence, imaging, 24 h; inhibition, % at 7.49 µM; hit rate 0.35% among 340,000; AID 602346; in the data active = inhibition above about 50%, passing the limit was not always enough
H9c2 TAG inh = inhibitors of triacylglycerol accumulation | H9c2 cells, Nile Red lipid (TAG) fluorescence; cells loaded with 200 µM oleic acid | inhibition, % at 12.5 µM | hit rate 0.66% among 230,000 | AID 651582;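 active = pattern-corrected inhibition of lipid staining of at least 50% with the nuclear-stain viability signal not falling by more than 50%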;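 also: 0% = DMSO wells and 100% = triacsin C control wells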
H9c2 TAG conf = triacylglycerol accumulation inhibition, confirmation | inhibition, % at 12.5 µM | H9c2 lipid accumulation, Nile Red fluorescence; cells loaded with 200 µM oleic acid | hit rate 71% among 990 | AID 651629 | shares compounds with H9c2 TAG inh;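 active = mean inhibition across replicates of 40% or more; inactive = mean inhibition below 40%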;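 also: plate controls were DMSO only wells for no effect and Triacsin C treated wells for full effect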
An asterisk follows results filed as active; ? = inconclusive; . = no result given; ! = repeats disagree. Sampled rows, rich in hits. Any-hit rate of the full collection: about 2.5%.

SMILES	SMARCA2 act	SR-BI DiI inh	SR-BI DiI-HDL act	Vif imaging	H9c2 TAG inh	H9c2 TAG conf
CCOC(=O)C1=C(C(=O)OCC)C2N(Cc3ccc(Br)cc3)c3ccccc3[C@@]23C[C@@H](C(=O)OC)N(S(=O)(=O)c2ccc(C(F)(F)F)cc2)C3=N1 (stereo not given in full)	-5	.	.	.	.	.
CCCCNC(=O)C[C@H]1C[C@@]2(C(=O)OC)C(=C[C@H](COCc3ccccc3)O[C@@H]2C)N(CCc2ccc(OC)c(OC)c2)C1=O	-2	.	.	.	.	.
O=C(NC1CCCC1)[C@@H]1CCCN1C(=O)[C@@H](NS(=O)(=O)c1ccc(F)cc1F)C1CCCCC1	-5	.	.	.	.	.
COc1ccc(N2C(=O)CSC2c2ccccc2F)c(OC)c1 (stereo not given)	-1	-25	25	1	.	.
COc1ccc(-c2cc(C(=O)Nc3cc(OC)cc(C(=O)Nc4cccc(C(F)(F)F)c4)c3)[nH]n2)cc1	3	21	-21	-13	84*	77*
Cc1ccc(C(=O)NNC(=O)c2cccc(S(=O)(=O)N3CCOCC3)c2)cc1	-3	1	.	0	-1	.
COC(=O)[C@]1(Cc2ccccc2)N[C@H](c2ccc(-c3cccc(Cl)c3)c(OC)c2)[C@@H]2C(=O)N(C)C(=O)[C@@H]21	-2	41	-41	-4	55*	45*
CN(C)c1ccc(CN2CCC(C(=O)NC(c3ccc(F)cc3)c3ccc4ccccc4n3)CC2)cc1 (stereo not given)	-3	.	.	8	56*	38
O=C1COc2ccc(C(=O)CSc3nc4ccccc4c(=O)n3-c3ccc(Cl)c(Cl)c3)cc2N1	-5	22	-22	-5	61*	66*
CCOc1ccc(S(=O)(=O)Nc2cccc(C(=O)N(C)CC(=O)Nc3cccc(OC)c3)c2)cc1	-4	-7	7	18	-6	.
C[C@@H]1CN([C@H](C)CO)C(=O)c2cc(NS(=O)(=O)c3ccccc3)ccc2O[C@@H](C)CCCCO[C@@H]1CN(C)Cc1ccccc1	-3	.	.	.	.	.
O=C(NCCOC(=O)c1ccc(S(=O)(=O)N2CCOCC2)cc1)c1cccnc1	1	31	-31	-3	.	.
Cc1nn2c(N3CCCC3)cc(C(C)C)nc2c1-c1ccccc1	-3	74*	-74	5	72*	59*
CCN(CC)S(=O)(=O)c1ccc(N2CCOCC2)c(NC(=O)c2[nH]c(C)c(C(C)=O)c2C)c1	-5	-13	13	0	69*	75*
COC(=O)[C@@]1(Cc2ccc(OC)cc2)[C@@H]2C(=CC(=O)[C@H]2CC(=O)C(=O)N2CCCC2)CN1C(=O)c1ccccc1	.	-4	4	-1	53*	55*
Cc1noc(NS(=O)(=O)c2ccc(N/C=C\C(=O)c3ccc(Br)cc3)cc2)c1C	1	-5	5	9	1	.
CCOc1ccccc1NC(=O)CSc1nc2ccccc2nc1N1CCOCC1	-3	17	-17	-4	-19	.
CCOc1ccc(CCNC(=O)CN(C)S(=O)(=O)c2cccc3nsnc23)cc1OCC	-2	16	-16	-5	51*	44*
NC(=O)c1ccc(-n2nc(C(F)(F)F)c3c2CCCC3)cc1	3	60	-60	-3	-5	.
C=CCC[C@@H](Cc1ccc(F)cc1)C(=O)OC[C@@H](Cc1c[nH]c2ccccc12)NC(=O)[C@@H](CC=C)CC(=O)N(CCO)Cc1ccccc1	-6	24	-24	.	60*	60*
CC1(c2ccccc2)O[C@@H]2C[C@H]3[C@@H]4CCC5=CC(=O)C=C[C@]5(C)[C@@]4(F)[C@@H](O)C[C@]3(C)[C@]2(C(=O)CO)O1 (stereo not given in full)	0	16	-16	-4	53*	55*
C=C1c2nc3ccccc3n2C=C(c2ccc(C)cc2)N1c1ccccc1	6	46	-46	-10	56*	80*
Cc1cc(N2CCN(Cc3ccccc3)CC2)n2nc(C)nc2n1	-6	.	.	.	.	.
NC(=O)c1ncc(C(F)(F)F)cc1Cl	0	0	0	6	7	.
Cc1cc(Oc2cccc3c2S(=O)(=O)N([C@H](C)c2ccccc2)C[C@@H](COCc2ccccc2)O3)cc(C)c1C	-3	.	.	.	.	.
SMILES	SMARCA2 act	SR-BI DiI inh	SR-BI DiI-HDL act	Vif imaging	H9c2 TAG inh	H9c2 TAG conf
CC(C)OC(=O)[C@@H](Cc1ccccc1)N[C@H](/C=C/c1ccccc1)[C@@H](O)Cc1ccccc1	-4	.	.	.	.	.
CSc1ncc(C(=O)O)c(C)n1	1	-18	18	-11	26	.
CC1CCCN(C(=O)CSc2nnc(-c3cccs3)o2)C1 (stereo not given)	4	.	.	10	.	.
CC(=O)Nc1ccc(NC2=Nc3ccccc3N3C2=Nc2c(c(C)nn2-c2ccccc2)C3c2ccccc2)cc1 (stereo not given)	2	59	-59	12	54*	43*
CCNc1nc(SC(C)C(=O)Nc2ccccc2)nc(N(C)C)n1 (stereo not given)	-2	8	-8	0	54*	28
COc1cc(-c2nc3c(c(C)nn3-c3ccccc3)c3cc(OC)c(OC)cc23)ccc1O	2	-40	40	-12	62*	58*
O=C1NC(Cc2ccc(O)cc2)c2nc3ccc(Cl)cc3c(=O)n2-c2cc3ccccc3cc21 (stereo not given)	-5	.	.	-7	64*	60*
CCN1C(=O)[C@H]2[C@@H](c3ccc(-c4ccccc4)c(OC)c3)N[C@@](CC(C)C)(C(=O)OC)[C@H]2C1=O	0	34	-34	-11	57*	40*
CC(=O)c1c(C)[nH]c(C(=O)N2CCc3ccccc32)c1C	-1	31	-31	1	-10	.
O=C1C(NS(=O)(=O)c2cccs2)=C(N2CCN(c3cccc(C(F)(F)F)c3)CC2)C(=O)c2ccccc21	-1	42	-42	12	60*	78*
O=C(COC(=O)C1=COCCO1)NCc1ccc(Cl)cc1Cl	0	.	.	3	66*	9
Cc1ccc(C(=O)N2CCC(Oc3cccnc3)CC2)c(C)c1	2	.	.	.	.	.
Cn1nnnc1Sc1ncnc2scc(-c3ccc(-c4ccccc4)cc3)c12	-4	1	-1	2	59*	36
COc1ccc(NS(=O)(=O)c2cccc(C(=O)NNC(=O)c3cc(C)oc3C)c2)cc1	0	15	-15	3	.	.
C[C@H]1[C@H](c2ccccc2)Oc2cccc(NCCc3ccccc3)c2S(=O)(=O)N1Cc1ccc(F)cc1	6	.	.	.	.	.
O=C(CN1C(=O)NC2(CCc3ccccc32)C1=O)c1ccc(Cl)cc1 (stereo not given)	0	2	-2	?	14	.
C=CCCC1CN(Cc2ccc(OC)cc2)S(=O)(=O)c2c(cccc2N(C)S(=O)(=O)c2ccc(C)cc2)O1 (stereo not given)	-3	.	.	.	.	.
COc1cc(NC(=O)c2nccn2C)cc(C(=O)Nc2cccc(C(F)(F)F)c2)c1	-5	40	-40	-10	107*	26
CC(=O)N1CCN(S(=O)(=O)c2ccc3c(c2)oc(=O)n3C)CC1	-4	.	.	.	.	.
COc1ccc(OC)c(Nc2nc(-c3sc(NC(=O)CC(C)C)nc3C)cs2)c1	0	76*	-76	-7	58*	65*
COC(=O)c1c(C)[nH]c(C(=O)C(C)OC(=O)C2CC2)c1C (stereo not given)	-3	-3	3	13	-44	.
Cc1ccc(NC(=S)c2nc3ccccc3[nH]2)c(C)c1	4	62	-62	1	17	.

Assay outcomes as filed in PubChem.
